# Measured values of several laboratories.
# Compare with care: the assays were run in different laboratories.
# Target: STE20-like serine/threonine-protein kinase (SLK, Homo sapiens, UniProt Q9H2G2)
Compound,test,test system,conditions,endpoint,result
O=C(N1CCS(=O)(=O)CC1)N1C[C@H](c2ccc(OC(F)(F)F)cc2)C[C@H](c2nc(C3CC3)no2)C1,"cell-free assay, competition with immobilised ligand",,1 µM,remaining binding,100%
O=C1NC(=O)c2cc(Nc3ccc(F)cc3)c(Nc3ccc(F)cc3)cc21,cell-free assay,,0.5 µM,remaining signal,65.5%
CO[C@@H](C)c1c(Nc2ccc([C@H](N(C)C(=O)C3CCS(=O)(=O)CC3)C(F)(F)F)cc2)cnc2cc(Cl)nn12,"cell-free assay, competition with immobilised ligand",,1 µM,remaining binding,81%
Cc1ccc(C(=O)Nc2ccc(CN3CCN(C)CC3)c(C(F)(F)F)c2)cc1C#Cc1cnc2cccnn12,"enzyme activity, inhibitor",,23.5 nM,remaining activity,7%
CS(=O)(=O)CCNCc1ccc(-c2ccc3ncnc(Nc4ccc(OCc5cccc(F)c5)c(Cl)c4)c3c2)o1,cell-free assay,,0.5 µM,remaining signal,85.1%
CC(C)(O)[C@H]1CC[C@H](Nc2ccc3ncc(-c4cccc(C(F)(F)F)c4)n3n2)CC1,"enzyme activity, inhibitor",,1 µM,remaining activity,71.5%
CN1CC(Oc2cnc(C#N)cc2-c2ccn3nc(NC(=O)C4CC4)cc3c2)C1,"enzyme activity, inhibitor",,1 µM,inhibition,7%
Cn1nc(C(=O)NCc2ccc(C(=O)O)cc2)cc1-c1ccc2[nH]ccc2c1,"cell-free assay, competition with immobilised ligand",,0.1 µM,remaining binding,65%
Cn1c2c(Cl)c(Cl)ccc2c2cc[nH]c(=O)c21,"thermal stability, DSF",,10 µM,ΔTm,0.2 °C
CC1=C(C#N)C(c2ccc3c(c2)c(NC(=O)c2ccccc2C)nn3C)C(C#N)=C(C)N1,"cell-free assay, competition with immobilised ligand",,1 µM,remaining binding,88%
CC(C)(C)c1nc(-c2cccc(NS(=O)(=O)c3c(F)cccc3F)c2F)c(-c2ccnc(N)n2)s1,"enzyme activity, inhibitor, radiometric",,1 µM,remaining activity,90%
CNC(=O)Nc1ccc2c(c1)CC[C@@]21OC(=O)N(CC(=O)N(Cc2ccc(F)cc2)[C@@H](C)C(F)(F)F)C1=O,"cell-free assay, competition with immobilised ligand",,1 µM,remaining binding,82%
Cn1c2c(Cl)c(Cl)ccc2c2cn[nH]c(=O)c21,"thermal stability, DSF",,10 µM,ΔTm,0.4 °C
O=C(O)c1cc(-c2ccc(C3CCNCC3)cc2)c2ccc(-c3ccc(C(F)(F)F)cc3)cc2c1,"cell-free assay, competition with immobilised ligand",,1 µM,remaining binding,100%
CN1CCC2(CC1)NC(=O)c1c(c3ccc(Cl)c(Cl)c3n1C)C2C#N (racemic),"thermal stability, DSF",,10 µM,ΔTm,-0.5 °C
CCS(=O)(=O)c1cc2cc(C[C@](O)(CC(C)(C)c3ccc(F)cc3C(N)=O)C(F)(F)F)[nH]c2cn1,"cell-free assay, competition with immobilised ligand",,1 µM,remaining binding,100%
N#CCCc1ccc2c(c1)-c1[nH]c3ccc([N+](=O)[O-])cc3c1CC(=O)N2,cell-free assay,,0.5 µM,remaining signal,87.2%
CN(C)CC#Cc1ccc(OCCCc2sc(N3CCc4cccc(C(=O)Nc5nc6ccccc6s5)c4C3)nc2C(=O)O)c(F)c1,"cell-free assay, competition with immobilised ligand",,1 µM,remaining binding,100%
Cn1c2c(c3ccc(Cl)c(Cl)c31)C(C#N)C1(CCNCC1)NC2=O (racemic),"thermal stability, DSF",,10 µM,ΔTm,-0.1 °C
O=C1Nc2ccc(Cl)cc2C1=Cc1cc(Cl)c(O)c(Cl)c1,cell-free assay,,0.5 µM,remaining signal,95.3%
COc1cc(-c2cc(-c3ccc(N4CCNCC4)cc3)cnc2C)cc(OC)c1OC,"enzyme activity, inhibitor",,1 µM,inhibition,43%
Cn1c2c(c3ccccc31)C(C#N)C(C)(C)NC2=O (stereo not shown),"thermal stability, DSF",,10 µM,ΔTm,-0.1 °C
CCN(CC)CCNC(=O)c1c(C)[nH]c(/C=C2\C(=O)Nc3ccc(F)cc32)c1C,cell-free assay,,0.5 µM,remaining signal,63.8%
CCN1CCN(Cc2ccc(NC(=O)c3ccc(C)c(Oc4ccnc5[nH]ccc45)c3)cc2C(F)(F)F)CC1,"target engagement in cells, inhibitor, chemoproteomics",Huh-7,1 µM,inhibition,-70.4%
Cc1sc(C(=O)NC2COC2)cc1-n1cc(NC(=O)Nc2c(F)cccc2Cl)cn1,"enzyme activity, inhibitor",,10 µM,remaining activity,99.7%
